From ChEMBL document CHEMBL1135489, “Structurally simple trichostatin A-like straight chain hydroxamates as potent histone deacetylase inhibitors” (J Med Chem, 2002)

Experiments:
Histone deacetylase 1 = Histone deacetylase 1 (Homo sapiens, UniProt Q13547); test: Inhibition against partially purified human histone deacetylase 1 (HDAC-1)
HMEC = test: Inhibitory concentration required to reduce normal human epithelial cell line (HMEC), growth by 50% in MTT assay; type: functional, cell-based
Procedure, shortened: (§1)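 Compound dilution series added to plated cells, 72 h at 37 °C, 5% CO2. MTT then added at 0.5 mg/mL final for 4 h. Solubilization buffer (50% DMF, 20% SDS, pH 4.7) added, incubated overnight, read at 570 with 630 reference. OD converted to cell number from each line's standard growth curve.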

MCF7 = test: Inhibitory concentration required to reduce MCF-7 tumor cell growth by 50% in MTT assay; type: functional, cell-based; conditions: Homo sapiens; procedure, shortened: as §1
MDA-MB-231 = test: Inhibitory concentration required to reduce MDAmb 231 tumor cell growth by 50% in MTT assay; type: functional, cell-based; conditions: Homo sapiens; procedure, shortened: as §1
A549 = test: Inhibitory concentration required to reduce A549 tumor cell growth by 50% in MTT assay; type: functional, cell-based; conditions: Homo sapiens; procedure, shortened: as §1
DU-145 = test: Inhibitory concentration required to reduce DU145 tumor cell growth by 50% in MTT assay; type: functional, cell-based; conditions: Homo sapiens; procedure, shortened: as §1
HCT-116 = test: Inhibitory concentration required to reduce HCT 116 tumor cell growth by 50% in MTT assay; type: functional, cell-based; conditions: Homo sapiens; procedure, shortened: as §1
T-24 = test: Inhibitory concentration required to reduce T24 tumor cell growth by 50% in MTT assay; type: functional, cell-based; conditions: Homo sapiens; procedure, shortened: as §1
NCI-H446 = test: Inhibitory concentration required to reduce H446 tumor cell growth by 50% in MTT assay; type: functional, cell-based; conditions: Homo sapiens; procedure, shortened: as §1
SW48 = test: Inhibitory concentration required to reduce SW48 tumor cell growth by 50% in MTT assay; type: functional, cell-based; conditions: Homo sapiens; procedure, shortened: as §1

Sequence of Histone deacetylase 1 (Q13547 whole entry): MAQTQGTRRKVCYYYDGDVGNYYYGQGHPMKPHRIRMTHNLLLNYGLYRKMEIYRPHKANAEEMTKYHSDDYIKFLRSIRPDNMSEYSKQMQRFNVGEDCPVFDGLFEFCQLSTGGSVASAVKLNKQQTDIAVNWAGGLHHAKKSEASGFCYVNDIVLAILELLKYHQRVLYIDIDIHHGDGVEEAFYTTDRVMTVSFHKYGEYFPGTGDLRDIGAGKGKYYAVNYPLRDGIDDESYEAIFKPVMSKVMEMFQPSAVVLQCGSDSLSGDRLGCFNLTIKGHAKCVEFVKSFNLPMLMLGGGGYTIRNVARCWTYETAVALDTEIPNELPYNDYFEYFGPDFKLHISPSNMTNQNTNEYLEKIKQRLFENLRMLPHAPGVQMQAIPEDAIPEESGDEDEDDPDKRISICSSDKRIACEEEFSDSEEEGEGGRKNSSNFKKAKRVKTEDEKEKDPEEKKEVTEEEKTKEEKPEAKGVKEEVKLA

SMILES | IC50 (Histone deacetylase 1) [nM] | IC50 (HMEC) [nM] | IC50 (MCF7) [nM] | IC50 (MDA-MB-231) [nM] | IC50 (A549) [nM] | IC50 (DU-145) [nM] | IC50 (HCT-116) [µM] | IC50 (T-24) [µM] | IC50 (NCI-H446) [nM] | IC50 (SW48) [nM]
O=C(CCCCC/C=C/c1ccc2ccccc2c1)NO | 6 |  |  |  |  |  |  |  |  | 
O=C(CCCCCCC(=O)c1ccc(C(F)(F)F)cc1)NO | 45 |  |  |  |  |  |  |  |  | 
O=C(CCCCCCCc1ccc2ccccc2c1)NO | 25 |  |  |  |  |  |  |  |  | 
O=C(CCCCCCC(=O)c1cccnc1)NO | 153 |  |  |  |  |  |  |  |  | 
O=C(CCCCCCC(=O)c1ccc(N2CCN(c3ccccc3)CC2)cc1)NO | 4.5 | > 20000 | 2000 | 800 | 5000 | 5500 | 4 | 7 | 1000 | 2500
CC(/C=C/C(=O)NO)=C\[C@@H](C)C(=O)c1ccc(N(C)C)cc1 [TRICHOSTATIN] |  | 1600 | 100 | 90 | 160 | 200 | < 0.05 | 0.15 | 80 | 100
